Results from ChEMBL document CHEMBL3421610, “Antimalarial activity of 4-amidinoquinoline and 10-amidinobenzonaphthyridine derivatives” (J Med Chem, 2015).
pIC50: −log10 of the molar value. Converted amounts (≈) assume the structure as drawn. The source made the active and inactive calls. The rule behind the calls is not given here.

Columns and labels:
[1] = tested on: Plasmodium falciparum; experiment: Antimalarial activity against chloroquine-resistant Plasmodium falciparum W2 assessed as growth inhibition after 18 hrs by [3H]-hypoxanthine uptake assay; type: functional, organism-based
How it was run: (§1)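 P. falciparum clones D6, W2 and TM91C235; modified semiautomated microdilution. Compounds in DMSO, diluted in RPMI 1640 with 10% human plasma, tested over (1.56-100) x 10^-9 M; final DMSO 0.25-0.5%. Inoculum 0.5% parasitemia, 1% hematocrit. 24 h incubation, then [3H]-hypoxanthine added, further 18 h. Harvested and read by scintillation counting; IC50 by nonlinear regression.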

[2] = tested on: Plasmodium falciparum; experiment: Antimalarial activity against chloroquine-resistant Plasmodium falciparum C235 assessed as growth inhibition after 18 hrs by [3H]-hypoxanthine uptake assay; type: functional, organism-based; how it was run: as §1
[3] = tested on: HepG2; experiment: Cytotoxicity against human HepG2 cells after 48 hrs by MTT assay; type: cell-based; conditions: HepG2, 48 h
How it was run: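 HepG2 cells in supplemented MEM, plated at 9570 cells/well in 384-well format and incubated overnight at 37 °C, 5% CO2. Twelve duplicate 1.6-fold dilutions, 57–10,000 ng/ml, incubated 48 h. MTT added for 1 h at room temperature in the dark, formazan dissolved in acidified isopropanol, absorbance read. IC50 by sigmoidal variable-slope nonlinear regression; tryptanthrin control.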

[4] = tested on: Plasmodium berghei; experiment: Antimalarial activity against erythrocytic stage of chloroquine resistant Plasmodium berghei ANKA infected in mouse assessed as cure rate at 120 mg/kg, po qd administered on day 3, 4 and 5 post infection measured 3 times per week for 30 days, starting from day 3 by Thompson test; type: functional, organism-based; design: dose 120 mg/kg
How it was run: (§2)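 Male mice of 16-20 g inoculated intraperitoneally with 5 x 10^6 erythrocytes infected with CQ-resistant P. berghei ANKA. Drug given orally as a suspension once daily on days 3, 4 and 5 post-infection, five mice per dose. Blood films from day 3, three times weekly for 30 days. Cure means parasite-negative on day 30 or surviving 30 days. Mice losing >20% body weight sacrificed.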

[5] = tested on: Mus musculus; experiment: Toxicity in mouse infected with erythrocytic stage of chloroquine resistant Plasmodium berghei ANKA up to 160 mg/kg, po qd administered on day 3, 4 and 5 post infection measured over 30 days; type: organism-based, Erythrocyte; design: dose 160 mg/kg, route oral; conditions: in vivo, 720 h
How it was run: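 Male mice of 16-20 g infected intraperitoneally with CQ-resistant P. berghei ANKA (5 x 10^6 infected erythrocytes). Oral dosing once daily on days 3-5, five mice per group. Animals followed for 30 days by blood films; mice losing >20% body weight sacrificed.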

[6] = Half life in human liver microsomes at 1 uM by LC/MS analysis; type: ADME
How it was run: (§3)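 Compound at 1 µM final, diluted from […], with 0.5 mg/mL pooled human or mouse liver microsomes, NADP, MgCl2 and 0.1 M PBS pH 7.4. Reaction started with 1 U/mL G6PD and shaken at 37 °C. Aliquots quenched in cold acetonitrile at 0, 10, 20, 30 and 60 min and quantified by LC/MS. Half-life from log plot of total ion chromatogram area remaining.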

[7] = Half life in mouse liver microsomes at 1 uM by LC/MS analysis; type: ADME; how it was run: as §3
[8] = tested on: Plasmodium falciparum; experiment: Antimalarial activity against chloroquine-sensitive Plasmodium falciparum D6 assessed as growth inhibition after 18 hrs by [3H]-hypoxanthine uptake assay; type: functional, organism-based; how it was run: as §1
[9] = tested on: Plasmodium berghei; experiment: Antimalarial activity against erythrocytic stage of chloroquine resistant Plasmodium berghei ANKA infected in mouse assessed as cure rate at 60 mg/kg, po qd administered on day 3, 4 and 5 post infection measured 3 times per week for 30 days, starting from day 3 by Thompson test; type: functional, organism-based; design: dose 60 mg/kg; how it was run: as §2
[10] = target: hERG (KCNH2) (Homo sapiens, UniProt Q12809); experiment: Inhibition of human ERG expressed in CHL cells assessed as tail current at 10 uM after 7 mins by patch clamp assay relative to control; type: cell-based; conditions: CHL cells expressing human ERG
Chain of hERG (KCNH2) (Q12809 whole entry): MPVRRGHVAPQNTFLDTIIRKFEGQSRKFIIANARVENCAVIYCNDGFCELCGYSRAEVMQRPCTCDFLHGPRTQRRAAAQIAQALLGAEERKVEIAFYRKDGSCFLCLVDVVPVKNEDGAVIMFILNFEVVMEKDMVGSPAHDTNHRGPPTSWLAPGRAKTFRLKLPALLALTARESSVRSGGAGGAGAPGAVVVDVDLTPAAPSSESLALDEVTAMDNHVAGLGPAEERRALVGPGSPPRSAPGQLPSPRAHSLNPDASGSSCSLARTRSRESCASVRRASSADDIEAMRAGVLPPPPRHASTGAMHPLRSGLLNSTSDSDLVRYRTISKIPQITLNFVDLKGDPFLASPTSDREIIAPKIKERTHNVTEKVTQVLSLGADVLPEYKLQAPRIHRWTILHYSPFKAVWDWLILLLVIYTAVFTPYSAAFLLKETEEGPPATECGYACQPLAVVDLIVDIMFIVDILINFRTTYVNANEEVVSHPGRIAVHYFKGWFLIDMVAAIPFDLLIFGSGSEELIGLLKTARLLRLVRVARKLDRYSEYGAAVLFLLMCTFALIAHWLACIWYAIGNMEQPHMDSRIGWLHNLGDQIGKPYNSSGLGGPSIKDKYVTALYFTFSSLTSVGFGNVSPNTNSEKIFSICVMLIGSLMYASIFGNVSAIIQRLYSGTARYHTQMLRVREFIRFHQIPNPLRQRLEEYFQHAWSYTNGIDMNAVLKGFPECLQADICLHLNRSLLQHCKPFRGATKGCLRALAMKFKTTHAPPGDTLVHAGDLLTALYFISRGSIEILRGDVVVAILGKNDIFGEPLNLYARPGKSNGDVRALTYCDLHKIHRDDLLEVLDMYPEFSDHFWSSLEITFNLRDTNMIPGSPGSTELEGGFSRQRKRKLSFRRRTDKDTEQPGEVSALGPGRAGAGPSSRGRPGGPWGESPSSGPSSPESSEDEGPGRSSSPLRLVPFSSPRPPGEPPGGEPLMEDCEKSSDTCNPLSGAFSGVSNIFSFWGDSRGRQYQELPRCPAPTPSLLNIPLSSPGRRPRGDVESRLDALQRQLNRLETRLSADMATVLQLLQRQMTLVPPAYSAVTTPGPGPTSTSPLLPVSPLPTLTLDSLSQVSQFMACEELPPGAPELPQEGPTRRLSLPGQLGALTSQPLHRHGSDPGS

[11] = tested on: Plasmodium berghei; experiment: Antimalarial activity against erythrocytic stage of chloroquine resistant Plasmodium berghei ANKA infected in mouse assessed as parasite clearance at 160 mg/kg, po qd administered on day 3, 4 and 5 post infection measured on day 2 to 7 post last dose; type: functional, organism-based; design: dose 160 mg/kg
How it was run: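 Male mice of 16-20 g inoculated intraperitoneally with 5 x 10^6 erythrocytes infected with CQ-resistant P. berghei ANKA. Drug given orally as a suspension once daily on days 3, 4 and 5 post-infection, five mice per dose. Parasitemia followed by blood films from day 3, three times weekly for 30 days; infected untreated mice served as negative controls.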

[12] = tested on: Plasmodium berghei; experiment: Antimalarial activity against erythrocytic stage of chloroquine resistant Plasmodium berghei ANKA infected in mouse assessed as cure rate at 160 mg/kg, po qd administered on day 3, 4 and 5 post infection measured 3 times per week for 30 days, starting from day 3 by Thompson test; type: functional, organism-based; design: dose 160 mg/kg; how it was run: as §2
[13] = tested on: Plasmodium berghei; experiment: Antimalarial activity against erythrocytic stage of chloroquine resistant Plasmodium berghei ANKA infected in mouse assessed as cure rate at 15 mg/kg, po qd administered on day 3, 4 and 5 post infection measured 3 times per week for 30 days, starting from day 3 by Thompson test; type: functional, organism-based; design: dose 15 mg/kg; how it was run: as §2
[14] = tested on: Salmonella typhi; experiment: Mutagenicity in Salmonella typhi by Ames test; type: toxicity, organism-based; conditions: salmonella enterica subsp. enterica […]

## COc1ccc2nc3cc(Cl)ccc3c(N/C(=N/CCCN(C)C)c3ccccc3)c2n1
[1]
  pIC50: 8.70
[2]
  pIC50: 8.77
[3]
  IC50: 5.78 µg/mL (≈ 12.9 µM)
[4]
  Activity: Active
[5]
  Activity: Non-toxic
[6]
  half-life at 1 µM: 18 min
[7]
  half-life at 1 µM: 44 min
[8]
  pIC50: 8.74
[9]
  Activity: Active
[10]
  inhibition at 7 min, 10 µM: 48.9%

## C/C(=N/c1ccnc2cc(Cl)ccc12)NC1CCN(C(C)C)CC1
[11]
  Activity: Active
[1]
  pIC50: 6.78
[12]
  Activity: inactive
[2]
  pIC50: 6.87
[3]
  IC50: 5.71 µg/mL (≈ 16.6 µM)
[5]
  Activity: Non-toxic
[6]
  half-life at 1 µM: > 60 min
[7]
  half-life at 1 µM: > 60 min
[8]
  pIC50: 6.97

## COc1ccc2nc3cc(Cl)ccc3c(N/C(=N/CCCN(C)C)c3ccc(Cl)cc3)c2n1
[13]
  Activity: Active
[1]
  pIC50: 8.18
[2]
  pIC50: 8.37
[3]
  IC50: 2.51 µg/mL (≈ 5.2 µM)
[14]
  Activity: Non-toxic
[5]
  Activity: Non-toxic
[6]
  half-life at 1 µM: 32 min
[7]
  half-life at 1 µM: > 60 min
[8]
  pIC50: 8.55
[9]
  Activity: Active
[10]
  inhibition at 7 min, 10 µM: 77%

## CCN(CC)CC(C)(C)C/N=C(/Nc1c2ccc(Cl)cc2nc2ccc(OC)nc12)c1ccccc1
[13]
  Activity: Active
[1]
  pIC50: 7.21
[2]
  pIC50: 7.53
[3]
  IC50: > 24.2 µg/mL
[5]
  Activity: Non-toxic
[6]
  half-life at 1 µM: > 60 min
[7]
  half-life at 1 µM: > 60 min
[8]
  pIC50: 7.66
[9]
  Activity: Active
[10]
  inhibition at 7 min, 10 µM: 10%

## CCN(CC)CCCCN/C(=N\c1ccnc2cc(Cl)ccc12)C(C)C
[1]
  pIC50: 6.60
[12]
  Activity: Active
[2]
  pIC50: 6.90
[3]
  IC50: 5.01 µg/mL (≈ 13.4 µM)
[5]
  Activity: Non-toxic
[6]
  half-life at 1 µM: 55 min
[7]
  half-life at 1 µM: 42 min
[8]
  pIC50: 7.21
[10]
  inhibition at 7 min, 10 µM: 54.6%

## COc1ccc2nc3cc(Cl)ccc3c(N/C(C)=N/CCCN3CCCCC3)c2n1
[1]
  pIC50: 7.60
[2]
  pIC50: 7.88
[3]
  IC50: 2.81 µg/mL (≈ 6.59 µM)
[4]
  Activity: Active
[5]
  Activity: Non-toxic
[6]
  half-life at 1 µM: 14 min
[7]
  half-life at 1 µM: 15 min
[8]
  pIC50: 8.10
[10]
  inhibition at 7 min, 10 µM: 94.5%

## CN(C)CCCN/C(=N\c1ccnc2cc(Cl)ccc12)c1ccc(Cl)cc1
[1]
  pIC50: 8.54
[2]
  pIC50: 8.96
[3]
  IC50: 1.93 µg/mL (≈ 4.8 µM)
[14]
  Activity: Non-toxic
[6]
  half-life at 1 µM: 48 min
[7]
  half-life at 1 µM: 35 min
[8]
  pIC50: 8.70
[10]
  inhibition at 7 min, 10 µM: 115%

## CCN(CC)CCC/N=C(\C)Nc1c2ccc(Cl)cc2nc2ccc(OC)nc12
[1]
  pIC50: 7.39
[2]
  pIC50: 7.58
[3]
  IC50: 2.06 µg/mL (≈ 4.97 µM)
[4]
  Activity: Active
[5]
  Activity: Non-toxic
[6]
  half-life at 1 µM: 33 min
[7]
  half-life at 1 µM: 29 min
[8]
  pIC50: 7.75
[10]
  inhibition at 7 min, 10 µM: 100%

## C/C(=N/c1ccnc2cc(Cl)ccc12)NCCCCN1CCCCC1
[11]
  Activity: Active
[1]
  pIC50: 6.90
[12]
  Activity: inactive
[2]
  pIC50: 7.19
[3]
  IC50: 9.81 µg/mL (≈ 27.3 µM)
[5]
  Activity: Non-toxic
[6]
  half-life at 1 µM: > 60 min
[7]
  half-life at 1 µM: > 60 min
[8]
  pIC50: 7.21

## C/C(=N/c1ccnc2cc(Cl)ccc12)NC1CCN(Cc2ccccc2)CC1
[11]
  Activity: Active
[1]
  pIC50: 6.70
[12]
  Activity: inactive
[2]
  pIC50: 7.06
[3]
  IC50: 8.07 µg/mL (≈ 20.5 µM)
[5]
  Activity: Non-toxic
[6]
  half-life at 1 µM: > 60 min
[7]
  half-life at 1 µM: > 60 min
[8]
  pIC50: 7.25

## CC(C)/C(=N/c1ccnc2cc(Cl)ccc12)NCCCCN1CCCCC1
[1]
  pIC50: 7.73
[2]
  pIC50: 7.92
[3]
  IC50: 5.71 µg/mL (≈ 14.8 µM)
[4]
  Activity: Active
[5]
  Activity: Non-toxic
[6]
  half-life at 1 µM: 29 min
[7]
  half-life at 1 µM: 31 min
[8]
  pIC50: 8.12
[10]
  inhibition at 7 min, 10 µM: 33%

## CC(C)/C(=N/c1ccnc2cc(Cl)ccc12)NCCCN1CCCCC1
[1]
  pIC50: 7.04
[12]
  Activity: Active
[2]
  pIC50: 7.25
[3]
  IC50: > 24.2 µg/mL
[5]
  Activity: Non-toxic
[6]
  half-life at 1 µM: 29 min
[7]
  half-life at 1 µM: 43 min
[8]
  pIC50: 7.47
[10]
  inhibition at 7 min, 10 µM: 74.5%

## CCN(CC)CCN/C(=N\c1ccnc2cc(Cl)ccc12)C(C)C
[1]
  pIC50: 7.01
[12]
  Activity: Active
[2]
  pIC50: 7.28
[3]
  IC50: 12.7 µg/mL (≈ 36.6 µM)
[5]
  Activity: Toxic
[6]
  half-life at 1 µM: > 60 min
[7]
  half-life at 1 µM: 12 min
[8]
  pIC50: 7.27

## COc1ccc2nc3cc(Cl)ccc3c(N/C(=N/CCCN3CCCCC3)c3ccccc3)c2n1
[1]
  pIC50: 8.48
[2]
  pIC50: 8.37
[3]
  IC50: 2.56 µg/mL (≈ 5.25 µM)
[4]
  Activity: Active
[5]
  Activity: Non-toxic
[6]
  half-life at 1 µM: 9 min
[7]
  half-life at 1 µM: 12 min
[8]
  pIC50: 8.29
[10]
  inhibition at 7 min, 10 µM: 80%

## CCN(CC)CCCCN/C(C)=N\c1ccnc2cc(Cl)ccc12
[11]
  Activity: Active
[1]
  pIC50: 7.01
[12]
  Activity: inactive
[2]
  pIC50: 7.59
[3]
  IC50: 2.68 µg/mL (≈ 7.73 µM)
[5]
  Activity: Non-toxic
[6]
  half-life at 1 µM: > 60 min
[7]
  half-life at 1 µM: > 60 min
[8]
  pIC50: 7.60

## COc1ccc2nc3cc(Cl)ccc3c(N/C(C)=N/CCCN(C)C)c2n1
[1]
  pIC50: 7.00
[2]
  pIC50: 7.29
[3]
  IC50: 18.1 µg/mL (≈ 46.8 µM)
[4]
  Activity: Active
[5]
  Activity: Non-toxic
[6]
  half-life at 1 µM: > 60 min
[7]
  half-life at 1 µM: 42 min
[8]
  pIC50: 7.59
[10]
  inhibition at 7 min, 10 µM: 91.5%
